High-throughput results deposited in PubChem BioAssay by several laboratories.
Most compounds without a hit are left out; they make up all but 3.8% or so of the library.
B2AR ag: human beta-2 adrenergic receptor agonism by FAP; P07550; Am2.2-beta2AR cells, FAP receptor internalization, flow cytometry; response, % (concentration not given with the values); hit rate 0.43% among 340,000;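 active means response above a set limit, near 3 SD of response in nonfluorescent compounds, cut at about 42% in these data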
Target sequence (P07550 whole entry, looked up): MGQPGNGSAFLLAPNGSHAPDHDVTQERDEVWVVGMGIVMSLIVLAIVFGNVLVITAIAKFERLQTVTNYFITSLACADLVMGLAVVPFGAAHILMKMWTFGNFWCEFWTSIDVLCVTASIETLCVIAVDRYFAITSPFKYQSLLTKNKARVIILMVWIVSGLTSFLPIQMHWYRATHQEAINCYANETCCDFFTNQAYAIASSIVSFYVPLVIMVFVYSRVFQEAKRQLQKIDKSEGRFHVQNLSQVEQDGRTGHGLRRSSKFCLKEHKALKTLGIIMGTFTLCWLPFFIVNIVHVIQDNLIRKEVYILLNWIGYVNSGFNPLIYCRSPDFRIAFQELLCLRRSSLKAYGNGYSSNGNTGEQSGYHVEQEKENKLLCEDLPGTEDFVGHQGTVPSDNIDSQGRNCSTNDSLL
MPTP block: inhibitors of mitochondrial permeability transition pore | isolated mouse mitochondria, Ca2+ swelling absorbance, 30 min | inhibition, % at 10 µM | hit rate 1.4% among 360,000 | AID 602449;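 active means inhibition of 50% or more, scaled per plate between neutral and stimulator controls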;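 further: 0% = DMSO wells given calcium and 100% = 1 mM EGTA wells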
V-ATPase pHluor: yeast V-ATPase proton transport regulation by pHLuorin. S. cerevisiae, pHLuorin cytosolic pH fluorescence. response, % at 10 µM. hit rate 0.37% among 350,000; in the data active means response mostly above about 7.3%, no sharp cut-off; inactive means mostly below about 5.4%; further: actives read high
Exocytosis inh: blocks lytic granule exocytosis | TALL-104 LAMP-1 surface exposure, flow cytometry; cells stimulated with thapsigargin and PMA | AID 651702 | hit rate 0.66% among 360,000 | inhibition, % at 10 µM;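 active means inhibition above about 55%, limit read from the data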
rCAG RNA binder: r(CAG) repeat RNA binding. TO-PRO-1 dye displacement fluorescence. AID 651821. hit rate 1.3% among 370,000. inhibition, % at 3 µM;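 active means inhibition above the plate cutoff, the mean of all test compounds on that plate plus 3 SD, cut at about 35% in these data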;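 further: 0% = DMSO alone and 100% = 100 µM mitoxantrone as full dye displacement; higher means more dye released from RNA so lower well fluorescence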
T cell modulator: T cell immune modulators affecting CD8 T cell-vesicle binding; hit rate 0.068% among 330,000; AID 2052; 2C CD8+ T cell-vesicle binding, flow cytometry; stronger effect = lower value; response (vesicle binding), % at 7 µM;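 active means response, share of CD8 T cells binding vesicles, and their 90th percentile fluorescence all below set limits, cut at about 80% in these data, passing the limit was not always enough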;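 further: values below 100% mean blocked vesicle binding to the CD8+ T cells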
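Material: murine 2C transgenic CD8+ T lymphocytes / Also added: QL9-peptide-loaded Drosophila micro-vesicles bearing Ld, ICAM-1 and B7-1 / Schedule: binding step 1.5 h, 37 °C, antibody labelling 20 min, ice / Signal: flow cytometry, PE anti-B7-1 (FL2) versus Alexa647 anti-CD8 (FL8), PFA-fixed / Evaluation: percent CD8+ FL2 mean versus row control / Benchmarks: naked versus QL9-loaded vesicles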
rCAG bind conf: r(CAG) RNA repeat binding, confirmation | shares compounds with rCAG RNA binder | TO-PRO-1 dye displacement fluorescence | inhibition, % at 3 µM | hit rate 70% among 4,300 | AID 652065;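 active means inhibition above a per-plate cutoff, the mean inhibition of sample wells plus 3 SD, cut at about 35% in these data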;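 further: loss of TO-PRO-1 fluorescence as compound displaces dye from 1x1 AA loop RNA; 0% = DMSO only wells and 100% = 100 µM mitoxantrone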
dCAG dye counter: counter-screen for rCAG RNA binders: DNA CAG dye complex inhibitors; shares compounds with rCAG RNA binder; d(CAG) DNA oligo TO-PRO-1 dye displacement, fluorescence; inhibition, % at 3 µM; hit rate 94% among 4,300;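 active means inhibition above its plate's cutoff, the mean test-well inhibition plus 3 SD, cut at about 4.8% in these data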;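 further: 0% = DNA dye mix with DMSO and 100% = 100 µM mitoxantrone; hits displace the dye from DNA and so lower well fluorescence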
dCAG dye DR: DNA CAG dye complex inhibition, dose response counter-screen. shares compounds with rCAG RNA binder. IC50, µM. hit rate 20% among 250. DNA CAG/GTC duplex TO-PRO-1 dye displacement fluorescence; in the data active means IC50 below about 10 µM
* = called active by the depositor; i = inactive; / = not tested or not shown.

SMILES	B2AR ag	MPTP block	V-ATPase pHluor	Exocytosis inh	rCAG RNA binder	T cell modulator	rCAG bind conf	dCAG dye counter	others
O=C1NN(c2ccccc2)C(=O)/C1=C/c1ccc(Sc2cccc3ccccc23)o1	7.9	15.8	1.0	-0.2	47.6*	130.4	92.5*	67.6*
O=C(Nc1ccc2ccccc2c1)c1ccc(NS(=O)(=O)c2ccc(Br)s2)cc1	11.3	-0.2	0.4	7.3	71.1*	192.0	87.5*	57.2*
CC1(C)CC(=O)C=C(Nc2ccccc2NC(=O)c2ccc(F)cc2F)C1	/	/	/	/	-0.4	/	/	/
CCC(C(=O)Nc1ccccc1N1CCCC1)c1ccccc1Cl (stereo not drawn)	/	/	/	/	-0.7	/	/	/
O=C(CC1CCCC1)Nc1cc(S(=O)(=O)N2CCOCC2)ccc1O	-7.2	-4.0	4.2	-3.8	1.5	149.7	/	/
Cc1ncc([N+](=O)[O-])n1Cc1ccccc1	-1.5	-3.6	-3.4	-0.9	-0.4	163.2	/	/
O=S(=O)(Nc1ccc(-c2nc3cccnc3s2)cc1)c1ccc(Cl)s1	6.6	5.9	-1.5	3.0	65.6*	363.7	71.3*	32.4*	dCAG dye DR=i
COc1ccc(C(=O)Nc2ccc(S(=O)(=O)Nc3cc(C)nc(C)n3)cc2)cc1	5.2	0.7	1.4	4.0	5.5	706.5	/	/
Cc1cccc(OCC(O)Cn2c(=N)n(Cc3ccccc3)c3ccccc32)c1 (stereo not drawn)	8.0	2.3	5.2	48.4	16.3	487.8	/	/
CCCn1nnc(NC(=O)c2ccc(-c3cccc(Cl)c3)o2)n1	-0.4	-1.5	-1.2	0.2	-5.4	367.5	/	/
N#CC1=C(S)N(c2ccccc2)C(c2ccc(-c3ccc(Cl)c(Cl)c3)o2)NC1=O (stereo not drawn)	7.4	5.6	-2.1	11.3	84.3*	254.1	91.3*	78.5*
COc1ccc(Cl)cc1NC(=O)CSc1sc2c(O)cc(=O)[nH]c2c1C#N	-2.7	0.3	1.3	7.4	55.5*	205.8	31.4	15.8*
NS(=O)(=O)c1cccc(NC(=O)CSc2nn(-c3ccccc3)c(=S)s2)c1	-0.7	10.1	-0.3	-0.4	4.1	170.4	/	/
CCn1nc(NS(=O)(=O)c2ccc(NC(C)=O)cc2)c2cc3cccc(C)c3nc21	2.6	-1.7	-3.8	0.0	39.0*	601.2	19.4	4.2
CCCCNC(=O)C[C@H]1C[C@@]2(C(=O)OC)C(=C[C@H](C3CCCC3)O[C@@H]2C)N(CCc2ccc(OC)c(OC)c2)C1=O	/	/	/	/	2.9	/	/	/
Cc1ccccc1S(=O)(=O)NC(=O)C1(C)CCN1C(=O)Cc1ccc(C(C)(C)C)cc1 (stereo not drawn)	/	0.9	/	-6.8	40.4*	/	32.6	8.7*
Cc1cc(-c2nc3cccnc3s2)ccc1NS(=O)(=O)c1ccc2c(c1)OCCO2	-8.6	0.7	-0.4	-0.9	38.0*	520.2	47.2*	13.6*
CCCC[C@@H]1C=C(C(=O)O)[C@H](c2ccc(CC)cc2)N1S(=O)(=O)c1ccc(C)cc1	4.5	1.1	1.7	-0.5	65.7*	245.9	49.1*	15.1*
CC(C)(C)c1ccc(S(=O)(=O)NC(=O)C2(C)CCN2C(=O)c2cccc3ccccc23)cc1 (stereo not drawn)	/	2.1	/	-1.6	57.0*	/	52.1*	16.2*
COC(=O)CSc1nc(SC)nc2c1sc1nc(-c3ccco3)c3c(c12)CC(C)(C)OC3	-5.8	-0.6	1.6	-3.0	-0.7	/	/	/
COc1ccc(OC)c(C(=O)c2c(C)oc3cc([N+](=O)[O-])c(O)c([N+](=O)[O-])c23)c1	7.3	1.6	-0.4	1.3	35.0*	406.8	20.8	4.2
Cn1c(=O)c2[nH]c(NN=Cc3ccc(Br)cc3)nc2n(C)c1=O	-0.5	0.0	0.0	25.5	3.9	/	/	/
COCCCn1c(=O)/c(=C\c2cccc(OC)c2OC)s/c1=C(/C#N)C(=O)Nc1ccc(C(=O)O)cc1	15.4	2.2	-3.6	11.5	52.4*	452.3	73.0*	34.1*
Cc1ccc2c(c1)c1ccc3c(c1n2C)C(=O)C=CC3=O	93.2*	0.0	-2.1	3.4	50.8*	/	13.4	9.6*
COC(=O)c1c(NC(=O)CSc2n[nH]c(N)n2)sc(C)c1C	7.2	0.6	-3.9	4.0	5.0	584.9	/	/
SMILES	B2AR ag	MPTP block	V-ATPase pHluor	Exocytosis inh	rCAG RNA binder	T cell modulator	rCAG bind conf	dCAG dye counter	others
COc1ccc2[nH]c(O)c(N=NC(=O)c3ccc(NS(=O)(=O)c4cccs4)cc3)c2c1	1.3	0.1	-1.0	0.8	36.4*	38.4	57.4*	24.6*
COc1ccc(CN(CC2CCC(C(=O)O)CC2)C(=S)Nc2ccc(C)c(Cl)c2)cc1 (stereo not drawn)	2.4	-0.3	-0.8	-1.8	34.7*	458.2	32.5	5.8*
C[C@@H]1CCCCO[C@H](CN(C)C)[C@H](C)CN([C@@H](C)CO)C(=O)c2cc(NC(=O)Nc3ccc(C(F)(F)F)cc3)ccc2O1	/	-2.0	-3.0	-4.4	2.6	/	/	/
Cc1ccc(NC(=S)C2=C(O)c3ccccc3N(C)S2(=O)=O)cc1	1.7	1.5	3.5	-0.9	58.6*	291.7	34.9*	8.7*
O=[N+]([O-])c1ccccc1S(=O)(=O)Nc1cccc(-c2ccc(N3CCOCC3)nn2)c1	0.7	-0.7	5.8	0.4	19.8	412.9	/	/
Cc1c(C(=O)Nc2ccccc2)cn2c(nc3ccccc32)c1C#N	-3.3	0.0	-1.2	4.3	3.6	224.9	/	/
Cc1ccc(/C=N/Nc2cccc(C(=O)O)c2)s1	-1.8	-0.9	4.8	0.8	35.7*	392.7	19.1	4.8*
O=C(NCc1ccccc1)[C@@H]1CCCN1C(=O)[C@H]1CCCN1C(=O)c1ccc(F)c(F)c1	/	/	/	/	0.0	/	/	/
Cc1cccc2cc(/C=N/Nc3ccc(C(=O)O)cc3)c(Cl)nc12	12.0	0.2	-1.8	8.9	47.4*	346.9	42.8*	10.6*
CCOC(=O)c1cccc(NC(=O)CN(C)S(=O)(=O)c2ccco2)c1	/	/	/	/	-2.0	/	/	/
COc1ccc(Cl)cc1C(=O)NCCc1ccc(S(=O)(=O)NC(=O)NC2CCCCC2)cc1	-12.4	-1.6	-0.2	-0.1	40.9*	/	31.0	8.0*
NS(=O)(=O)c1ccc(N/N=C/c2cn(-c3ccccc3)nc2-c2cccs2)cc1	23.0	1.5	-3.4	3.2	35.6*	367.1	24.6	14.8*
O=C(NC(=S)Nc1ccc(S(=O)(=O)Nc2nccs2)cc1)c1ccccc1	8.8	2.6	0.3	-8.2	40.6*	430.3	37.2*	8.9*
COc1cc(OC)c(NC(=O)c2ccccc2F)cc1Cl	-7.4	1.9	0.1	-2.7	1.5	171.9	/	/
COc1cc(NS(=O)(=O)c2ccc(N/C=C(\C#N)c3nc4ccccc4o3)cc2)nc(OC)n1	3.2	-1.9	-3.8	-3.5	68.5*	243.6	67.3*	31.1*
NS(=O)(=O)c1ccc(NC(=S)NC(=O)/C=C/c2ccco2)cc1	8.5	4.2	7.8	-0.8	39.6*	300.6	23.5	10.8*
